Laboratory results published in ChEMBL document CHEMBL1157304, “Sesquiterpene lactones from Inula britannica and their cytotoxic and apoptotic effects on human cancer cell lines” (J Nat Prod, 2006).

Experiments:
[1] = system: HL-60; test: Induction of apoptosis in human HL60 cells at 5 uM after 24 hrs by FACS; type: functional
Summary of the method: (§1)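 2 × 10^5 cells plated in 60 mm dishes and incubated 24 h, then treated for 24 h with compound in DMSO. Cells harvested, washed in PBS and fixed overnight in ice-cold ethanol at −20 °C. Pellets held 30 min at 37 °C in 0.5% Triton X-100/PBS with 0.5 μg/mL RNase. Propidium iodide (50 μg/mL) added, 30 min on ice. Sub-G1 fraction read by FACScan flow cytometry. n=3, mean ± SE.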

[2] = system: HL-60; test: Cytotoxicity against human HL60 cells after 24 hrs by trypan blue exclusion assay; type: functional, cell-based; details: HL-60, 24 h
Summary of the method: (§2)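 Cells grown at 37 °C, 5% CO2; RPMI for COLO 205, HT-29 and HL-60, DMEM/F12 for AGS, each with 10% heat-inactivated FBS, penicillin/streptomycin and 2 mM L-glutamine. Compounds in DMSO (vehicle control 0.01% DMSO) tested at 5–100 μM for 24 h. Cells diluted 1:1 with 0.5% trypan blue. Unstained cells counted by hemocytometer and expressed as % viable. Three samples per group, mean ± SE.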

[3] = system: HT-29; test: Induction of apoptosis in human HT29 cells at 10 uM after 24 hrs by FACS; type: functional; summary of the method: as §1
[4] = system: COLO 205; test: Induction of apoptosis in human COLO205 cells at 100 uM after 24 hrs by FACS; type: functional; summary of the method: as §1
[5] = system: AGS; test: Induction of apoptosis in human AGS cells at 50 uM after 24 hrs by FACS; type: functional; summary of the method: as §1
[6] = system: COLO 205; test: Induction of apoptosis in human COLO205 cells at 10 uM after 24 hrs by FACS; type: functional; summary of the method: as §1
[7] = system: AGS; test: Induction of apoptosis in human AGS cells at 25 uM after 24 hrs by FACS; type: functional; summary of the method: as §1
[8] = system: HT-29; test: Induction of apoptosis in human HT29 cells at 100 uM after 24 hrs by FACS; type: functional; summary of the method: as §1
[9] = system: AGS; test: Cytotoxicity against human AGS cells after 24 hrs by trypan blue exclusion assay; type: functional, cell-based; summary of the method: as §2
[10] = system: HT-29; test: Induction of apoptosis in human HT29 cells at 25 uM after 24 hrs by FACS; type: functional; summary of the method: as §1
[11] = system: COLO 205; test: Induction of apoptosis in human COLO205 cells at 5 uM after 24 hrs by FACS; type: functional; summary of the method: as §1
[12] = system: HL-60; test: Induction of apoptosis in human HL60 cells at 10 uM after 24 hrs by FACS; type: functional; summary of the method: as §1
[13] = system: HT-29; test: Cytotoxicity against human HT29 cells after 24 hrs by trypan blue exclusion assay; type: functional, cell-based; details: HT-29, 24 h; summary of the method: as §2
[14] = system: HL-60; test: Induction of apoptosis in human HL60 cells at 50 uM after 24 hrs by FACS; type: functional; summary of the method: as §1
[15] = system: COLO 205; test: Induction of apoptosis in human COLO205 cells at 50 uM after 24 hrs by FACS; type: functional; summary of the method: as §1
[16] = system: HT-29; test: Induction of apoptosis in human HT29 cells at 50 uM after 24 hrs by FACS; type: functional; summary of the method: as §1
[17] = system: HL-60; test: Induction of apoptosis in human HL60 cells at 25 uM after 24 hrs by FACS; type: functional; summary of the method: as §1
[18] = system: AGS; test: Induction of apoptosis in human AGS cells at 10 uM after 24 hrs by FACS; type: functional; summary of the method: as §1
[19] = system: HL-60; test: Induction of apoptosis in human HL60 cells at 100 uM after 24 hrs by FACS; type: functional; summary of the method: as §1
[20] = system: AGS; test: Induction of apoptosis in human AGS cells at 5 uM after 24 hrs by FACS; type: functional; summary of the method: as §1
[21] = system: COLO 205; test: Induction of apoptosis in human COLO205 cells at 25 uM after 24 hrs by FACS; type: functional; summary of the method: as §1
[22] = system: AGS; test: Induction of apoptosis in human AGS cells at 100 uM after 24 hrs by FACS; type: functional; summary of the method: as §1
[23] = system: COLO 205; test: Cytotoxicity against human COLO205 cells after 24 hrs by trypan blue exclusion assay; type: functional, cell-based; details: COLO 205, 24 h; summary of the method: as §2
[24] = system: HT-29; test: Induction of apoptosis in human HT29 cells at 5 uM after 24 hrs by FACS; type: functional; summary of the method: as §1

## C=C1C(=O)O[C@@H]2CC(C)=C([C@@H](C)CCCOC(C)=O)[C@H](OC(C)=O)[C@H]12
[1]
  Activity: 6.14%
[2]
  IC50: 35.3 µM
[3]
  Activity: 11.15%
[4]
  Activity: 17.82%
[5]
  Activity: 10.79%
[6]
  Activity: 8.69%
[7]
  Activity: 11.29%
[8]
  Activity: 20.88%
[9]
  IC50: 66.4 µM
[10]
  Activity: 11.5%
[11]
  Activity: 6.94%
[12]
  Activity: 8.67%
[13]
  IC50: 76.6 µM
[14]
  Activity: 27.02%
[15]
  Activity: 15.44%
[16]
  Activity: 13.08%
[17]
  Activity: 21.13%
[18]
  Activity: 5.79%
[19]
  Activity: 22.24%
[20]
  Activity: 7.49%
[21]
  Activity: 26.95%
[22]
  Activity: 8.12%
[23]
  IC50: 56.7 µM
[24]
  Activity: 11.19%

## C=C1C(=O)O[C@@H]2CC(C)=C([C@@H](C)CCCOC(C)=O)[C@H](O)[C@H]12
[1]
  Activity: 4.05%
[2]
  IC50: > 100 µM
[3]
  Activity: 6.81%
[4]
  Activity: 35.79%
[5]
  Activity: 14.84%
[6]
  Activity: 11.32%
[7]
  Activity: 14.666%
[8]
  Activity: 14.87%
[9]
  IC50: > 100 µM
[10]
  Activity: 11.68%
[11]
  Activity: 13.44%
[12]
  Activity: 7.26%
[13]
  IC50: 96 µM
[14]
  Activity: 5.69%
[15]
  Activity: 16.59%
[16]
  Activity: 9.26%
[17]
  Activity: 4.37%
[18]
  Activity: 17.28%
[19]
  Activity: 22.19%
[20]
  Activity: 15.37%
[21]
  Activity: 16.48%
[22]
  Activity: 18.85%
[23]
  IC50: > 100 µM
[24]
  Activity: 5.36%

## C=C1C(=O)O[C@@H]2CC(C)=C([C@@H](C)CCCO)[C@H](O)[C@H]12 [BRITANNILACTONE]
[1]
  Activity: 7.22%
[2]
  IC50: > 100 µM
[3]
  Activity: 6.16%
[4]
  Activity: 28.31%
[5]
  Activity: 8.97%
[6]
  Activity: 12.28%
[7]
  Activity: 10.16%
[8]
  Activity: 7.55%
[9]
  IC50: > 100 µM
[10]
  Activity: 6.49%
[11]
  Activity: 11.9%
[12]
  Activity: 5.64%
[13]
  IC50: > 100 µM
[14]
  Activity: 8.01%
[15]
  Activity: 15.54%
[16]
  Activity: 6.59%
[17]
  Activity: 5.24%
[18]
  Activity: 10.37%
[19]
  Activity: 12.83%
[20]
  Activity: 7.93%
[21]
  Activity: 12.79%
[22]
  Activity: 10.37%
[23]
  IC50: > 100 µM
[24]
  Activity: 5.75%

## CC(=O)OCCC[C@H](C)C1=C[C@@H]2[C@H](C)C(=O)O[C@@H]2C[C@@]1(C)O [NEOBRITANNILACTONE A]
[1]
  Activity: 6.68%
[2]
  IC50: 85.8 µM
[3]
  Activity: 4.24%
[4]
  Activity: 25.5%
[5]
  Activity: 9.41%
[6]
  Activity: 6.51%
[7]
  Activity: 10.57%
[8]
  Activity: 7.73%
[9]
  IC50: > 100 µM
[10]
  Activity: 5.17%
[11]
  Activity: 4.08%
[12]
  Activity: 6.31%
[13]
  IC50: > 100 µM
[14]
  Activity: 6.63%
[15]
  Activity: 5.44%
[16]
  Activity: 4.09%
[17]
  Activity: 6.19%
[18]
  Activity: 9.83%
[19]
  Activity: 16.31%
[20]
  Activity: 9.23%
[21]
  Activity: 4.28%
[22]
  Activity: 9.81%
[23]
  IC50: 97.9 µM
[24]
  Activity: 3.94%

## C=C1C(=O)O[C@H]2/C=C(\C)CC/C=C(\C)C[C@H](OC(C)=O)[C@@H]12 [ACETYL NEOBRITANNILACTONE B]
[1]
  Activity: 22.93%
[2]
  IC50: 16.2 µM
[3]
  Activity: 47.56%
[4]
  Activity: 98.66%
[5]
  Activity: 13.64%
[6]
  Activity: 34.72%
[7]
  Activity: 9.89%
[8]
  Activity: 82.47%
[9]
  IC50: 5.4 µM
[10]
  Activity: 69.7%
[11]
  Activity: 15.47%
[12]
  Activity: 39.71%
[13]
  IC50: 57 µM
[14]
  Activity: 97.74%
[15]
  Activity: 96.92%
[16]
  Activity: 81.43%
[17]
  Activity: 95.17%
[18]
  Activity: 7.87%
[19]
  Activity: 98.05%
[20]
  Activity: 6.16%
[21]
  Activity: 76.87%
[22]
  Activity: 43.11%
[23]
  IC50: 14.7 µM
[24]
  Activity: 20.38%

## C=C1C(=O)O[C@@H]2CC(C)=C([C@@H](C)CCCO)[C@H](OC(=O)C(C)CC)[C@H]12 (stereo partly drawn)
[1]
  Activity: 6.41%
[2]
  IC50: 47.1 µM
[3]
  Activity: 3.68%
[4]
  Activity: 36.24%
[5]
  Activity: 28.48%
[6]
  Activity: 5.86%
[7]
  Activity: 17.76%
[8]
  Activity: 6.4%
[9]
  IC50: 31.3 µM
[10]
  Activity: 3.93%
[11]
  Activity: 5.33%
[12]
  Activity: 5.36%
[13]
  IC50: 48.1 µM
[14]
  Activity: 28.6%
[15]
  Activity: 27.21%
[16]
  Activity: 5.16%
[17]
  Activity: 10.53%
[18]
  Activity: 11.38%
[19]
  Activity: 27.05%
[20]
  Activity: 10.89%
[21]
  Activity: 15.2%
[22]
  Activity: 27.1%
[23]
  IC50: 58.7 µM
[24]
  Activity: 4.24%

## C=C1C(=O)O[C@H]2/C=C(\C)CC/C=C(\C)C[C@H](O)[C@@H]12 [NEOBRITANNILACTONE B]
[1]
  Activity: 9.82%
[2]
  IC50: 27.4 µM
[3]
  Activity: 24.46%
[4]
  Activity: 96.81%
[5]
  Activity: 15.95%
[6]
  Activity: 14.12%
[7]
  Activity: 11.78%
[8]
  Activity: 87.02%
[9]
  IC50: 21.4 µM
[10]
  Activity: 66.54%
[11]
  Activity: 10.73%
[12]
  Activity: 21.93%
[13]
  IC50: 56.1 µM
[14]
  Activity: 96.94%
[15]
  Activity: 89.11%
[16]
  Activity: 82.27%
[17]
  Activity: 77.57%
[18]
  Activity: 8.66%
[19]
  Activity: 98.29%
[20]
  Activity: 9.55%
[21]
  Activity: 41.62%
[22]
  Activity: 19.22%
[23]
  IC50: 14.3 µM
[24]
  Activity: 13.58%
